Activity calls are given as the source filed them. No cut-off for these calls is given here.
Key:
DU-145 = experiment: Inhibition of RNA polymerase 2 in human DU145 cells assessed as decrease in polymerase 2 phosphorylation at 50 to 100 nM after 18 hrs by Western blot analysis; format: cell-based
Mus musculus [1] = experiment: Toxicity in BALB/c nu/nu mouse xenografted with human KBM5 cells harboring Bcr-Abl T315I mutant assessed as change in body weight at 0.5 mg/kg/day, ip for 2 weeks administered on day 14 after tumor implantation; format: organism-based; design: route intraperitoneal; conditions: in vivo, 336 h
In short: (§1)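 Male nu/nu BALB/c mice (6–8 weeks) received 3 × 10⁷ KBM5-T315I cells subcutaneously in the flank. At about 50 mm³ (day 14) they were randomized, 4 per group, to daily ip drug in normal saline or the same volume of saline for two weeks. Body weight, feeding and motor activity were monitored, along with morbidity and mortality. At the end, blood was taken for AST, ALT, LDH and complete blood count.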

[2] = Downregulation of Bcr-Abl mRNA level in human KBM5 cells harboring Bcr-Abl T315I mutant at 50 to 100 nM after 18 hrs by semi-quantitative RT-PCR analysis; format: functional, cell-based
In short: (§2)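 KBM5 and KBM5-T315I cells exposed to 50 or 100 nM, or control medium, for 18 h. Bcr-Abl and GAPDH mRNA measured by semi-quantitative RT-PCR; products run on 1% agarose and stained with ethidium bromide.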

MEF = experiment: Cytotoxicity against MEF after 72 hrs by MTS assay; format: cell-based; conditions: Mus musculus
In short: (§3)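 MEF and NHFB fibroblasts cultured in DMEM + 10% FCS. Exposed to increasing concentrations for 72 h. Viability by MTS reagent, optical density at 490 nm.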

KBM5 [3] = experiment: Antitumor activity against Bcr-Abl T315I mutant expressing human KBM5 cells xenografted in BALB/c nu/nu mouse assessed as decrease in tumor volume at 0.5 mg/kg/day, ip for 2 weeks administered on day 14 after tumor implantation; format: functional, organism-based
In short: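 KBM5-T315I cells, 3 × 10⁷, injected s.c. into the flanks of male nu/nu BALB/c mice aged 6–8 weeks. Dosing began at about 50 mm³ on day 14: 0.5 mg/kg/d i.p. in normal saline for two weeks, with saline controls and four mice per group. Calipers every other day; volume = a² × b × 0.4.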

[4] = Downregulation of Bcr-Abl protein level in human KBM5 cells harboring wild type Bcr-Abl after 18 hrs by Western blot analysis; format: functional, cell-based
In short: (§4)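 Cells exposed for 18 h at the indicated concentrations. Whole-cell lysates made in RIPA buffer with phosphatase and protease inhibitors. Western blot for Bcr-Abl (c-Abl C-19), phospho-c-Abl Y245, phospho-RNA polymerase II, PARP, and actin as loading control.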

[5] = Downregulation of Bcr-Abl mRNA level in human KBM5 cells harboring wild type Bcr-Abl at 50 to 100 nM after 18 hrs by semi-quantitative RT-PCR analysis; format: functional, cell-based; in short: as §2
[6] = Cytotoxicity against NHFB after 72 hrs by MTS assay; design: species or system Homo sapiens; in short: as §3
Mus musculus [7] = experiment: Toxicity in BALB/c nu/nu mouse xenografted with human KBM5 cells harboring Bcr-Abl T315I mutant assessed as morbidity at 0.5 mg/kg/day, ip for 2 weeks administered on day 14 after tumor implantation; format: organism-based; design: route intraperitoneal; conditions: in vivo, 336 h; in short: as §1
[8] = Downregulation of Bcr-Abl protein level in mouse 32D cells harboring Bcr-Abl T315I mutant after 18 hrs by Western blot analysis; format: functional, cell-based; in short: as §4
[9] = Cytotoxicity against imatinib-resistant mouse 32D cells harboring Bcr-Abl T315I mutant after 72 hrs by MTS assay; format: functional, cell-based
In short: (§5)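 32D myeloid cells stably expressing wild-type or T315I Bcr-Abl, maintained in RPMI 1640 + 10% FBS. Treated with increasing concentrations for 72 h. Viability by MTS, optical density at 490 nm.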

Mus musculus [10] = experiment: Toxicity in BALB/c nu/nu mouse xenografted with human KBM5 cells harboring Bcr-Abl T315I mutant assessed as effect on motor activity at 0.5 mg/kg/day, ip for 2 weeks administered on day 14 after tumor implantation; format: organism-based; design: route intraperitoneal; conditions: in vivo, 336 h; in short: as §1
KBM5 [11] = experiment: Cytotoxicity against imatinib-resistant human KBM5 cells harboring Bcr-Abl T315I mutant at 0.001 to 17 uM after 72 hrs by MTS assay; format: functional, cell-based
In short: (§6)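 KBM5 (wild-type p210 Bcr-Abl) or KBM5-T315I cells in IMDM + 10% heat-inactivated FCS. The T315I subline was kept in 1 µM imatinib, removed 2–3 days before assay. Cells incubated 72 h with increasing concentrations. Viability by MTS at 490 nm, as percent of control; IC50 from dose–response curves.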

Mus musculus [12] = experiment: Toxicity in BALB/c nu/nu mouse xenografted with human KBM5 cells harboring Bcr-Abl T315I mutant assessed as mortality at 0.5 mg/kg/day, ip for 2 weeks administered on day 14 after tumor implantation; format: organism-based; design: route intraperitoneal; conditions: in vivo, 336 h; in short: as §1
Mus musculus [13] = experiment: Toxicity in BALB/c nu/nu mouse xenografted with human KBM5 cells harboring Bcr-Abl T315I mutant assessed as occurrence of myelosuppression at 0.5 mg/kg/day, ip for 2 weeks administered on day 14 after tumor implantation; format: organism-based; design: route intraperitoneal; conditions: in vivo, 336 h; in short: as §1
KBM5 [14] = experiment: Inhibition of RNA polymerase 2 in human KBM5 cells harboring Bcr-Abl T315I mutant assessed as decrease in polymerase 2 phosphorylation after 18 hrs by Western blot analysis; format: cell-based; in short: as §4
KBM5 [15] = experiment: Cytotoxicity against human KBM5 cells harboring wild type Bcr-Abl at 0.001 to 17 uM after 72 hrs by MTS assay; format: functional, cell-based; in short: as §6
[16] = Downregulation of Bcr-Abl protein level in mouse 32D cells harboring wild type Bcr-Abl after 18 hrs by Western blot analysis; format: functional, cell-based; in short: as §4
KBM5 [17] = experiment: Induction of apoptosis in human KBM5 cells harboring wild type Bcr-Abl assessed as PARP cleavage at 50 to 100 uM after 18 hrs by Western blot analysis; format: functional, cell-based
Mus musculus [18] = experiment: Toxicity in BALB/c nu/nu mouse xenografted with human KBM5 cells harboring Bcr-Abl T315I mutant assessed as increase in blood alanine aminotransferase level at 0.5 mg/kg/day, ip for 2 weeks administered on day 14 after tumor implantation; format: organism-based; design: route intraperitoneal; conditions: in vivo, 336 h; in short: as §1
Mus musculus [19] = experiment: Toxicity in BALB/c nu/nu mouse xenografted with human KBM5 cells harboring Bcr-Abl T315I mutant assessed as effect on feeding behavior at 0.5 mg/kg/day, ip for 2 weeks administered on day 14 after tumor implantation; format: organism-based; design: route intraperitoneal; conditions: in vivo, 336 h; in short: as §1
KBM5 [20] = experiment: Inhibition of RNA polymerase 2 in human KBM5 cells harboring wild type Bcr-Abl assessed as decrease in polymerase 2 phosphorylation after 18 hrs by Western blot analysis; format: cell-based; in short: as §4
[21] = Downregulation of Bcr-Abl protein level in human KBM5 cells harboring Bcr-Abl T315I mutant after 18 hrs by Western blot analysis; format: functional, cell-based; in short: as §4
[22] = Cytotoxicity against mouse 32D cells harboring wild type Bcr-Abl after 72 hrs by MTS assay; format: functional, cell-based; in short: as §5
KBM5 [23] = experiment: Induction of apoptosis in human KBM5 cells harboring Bcr-Abl T315I mutant assessed as PARP cleavage at 50 to 100 uM after 18 hrs by Western blot analysis; format: functional, cell-based
[24] = Cytotoxicity against imatinib-resistant human KBM5 cells harboring Bcr-Abl T315I mutant after 72 hrs by MTS assay; format: functional, cell-based; conditions: KBM5, 72 h; in short: as §6
Mus musculus [25] = experiment: Toxicity in BALB/c nu/nu mouse xenografted with human KBM5 cells harboring Bcr-Abl T315I mutant assessed as increase in blood aspartate aminotransferase level at 0.5 mg/kg/day, ip for 2 weeks administered on day 14 after tumor implantation; format: organism-based; design: route intraperitoneal; conditions: in vivo, 336 h; in short: as §1
HeLa = experiment: Inhibition of RNA polymerase 2 in human HeLa cells assessed as decrease in polymerase 2 phosphorylation at 50 to 100 nM after 18 hrs by Western blot analysis; format: cell-based
Mus musculus [26] = experiment: Toxicity in BALB/c nu/nu mouse xenografted with human KBM5 cells harboring Bcr-Abl T315I mutant at 0.5 mg/kg/day, ip for 2 weeks administered on day 14 after tumor implantation by pilot dose-finding test; format: organism-based; design: route intraperitoneal; conditions: in vivo, 336 h
[27] = Cytotoxicity against human KBM5 cells harboring wild type Bcr-Abl after 72 hrs by MTS assay; format: functional, cell-based; conditions: KBM5, 72 h; in short: as §6
HCT-116 = experiment: Inhibition of RNA polymerase 2 in human HCT116 cells assessed as decrease in polymerase 2 phosphorylation at 50 to 100 nM after 18 hrs by Western blot analysis; format: cell-based
[28] = Cytotoxicity against human KBM5 cells harboring Bcr-Abl T315I mutant after 72 hrs by MTT assay; format: functional, cell-based; conditions: KBM5, 72 h
[29] = Cytotoxicity against human KBM5 cells harboring wild type Bcr-Abl after 72 hrs by MTT assay; conditions: KBM5, 72 h

For `CC(C)[C@]12O[C@H]1[C@@H]1O[C@@]13[C@H]1CCC4=C(COC4=O)[C@@H]1C[C@@H]1O[C@@]13[C@@H]2OC(=O)CN1CCOCC1`, the inhibition (DU-145) was “Active”, the Activity (Mus musculus [1]) was “Non-toxic” and the Activity [2] was “Active”. The IC50 (MEF) was 11500 nM, the Activity (KBM5 [3]) was “Active” and the Activity [4] was “Dose-dependent effect”. For the same compound, the Activity [5] was “Active”, the IC50 [6] was 10400 nM and the Activity (Mus musculus [7]) was “Non-toxic”. For the same compound, the Activity [8] was “Dose-dependent effect”, the IC50 [9] was 80 nM and the Activity (Mus musculus [10]) was “Non-toxic”. The Activity (KBM5 [11]) was “Active”, the Activity (Mus musculus [12]) was “Non-toxic” and the Activity (Mus musculus [13]) was “Non-toxic”. For the same compound, the inhibition (KBM5 [14]) was “Dose-dependent effect”, the Activity (KBM5 [15]) was “Active” and the Activity [16] was “Dose-dependent effect”. For the same compound, the Activity (KBM5 [17]) was “Active”, the Activity (Mus musculus [18]) was “Non-toxic” and the Activity (Mus musculus [19]) was “Non-toxic”. For the same compound, the inhibition (KBM5 [20]) was “Dose-dependent effect”, the Activity [21] was “Dose-dependent effect” and the IC50 [22] was 70 nM. The Activity (KBM5 [23]) was “Active”, the IC50 [24] was 20.7 nM and the Activity (Mus musculus [25]) was “Non-toxic”. The inhibition (HeLa) was “Active”, the Activity (Mus musculus [26]) was “Non-toxic” and the IC50 [27] was 52.5 nM. For the same compound, the inhibition (HCT-116) was “Active”.
Compound `Cc1ccc(NC(=O)c2ccc(CN3CCN(C)CC3)cc2)cc1Nc1nccc(-c2cccnc2)n1` [IMATINIB] has an IC50 [28] of 5400 nM and an IC50 [29] of 280 nM.
